Measured values of several laboratories.
Si: Sucrase-isomaltase, intestinal (Si, Rattus norvegicus, UniProt P23739)
BRD1 bromodomain: Bromodomain-containing protein 1, bromodomain (BRD1, Homo sapiens, UniProt O95696)
Abl2: Abl2 (Mus musculus, UniProt Q4JIM5)
EIF2AK1: Eukaryotic translation initiation factor 2-alpha kinase 1 (EIF2AK1, Homo sapiens, UniProt Q9BQI3)

| Structure (SMILES) | target | test | conditions | endpoint | result |
| --- | --- | --- | --- | --- | --- |
| O=C1OC[C@H]2OC(=O)c3cc(O)c(O)c(O)c3-c3c(O)c(O)c(O)c4c3C(=O)O[C@H]([C@H]3OC(=O)c5c-4c(O)c(O)c(O)c5[C@H]3O)[C@@H]2OC(=O)c2cc(O)c(O)c(O)c2-c2c1cc(O)c(O)c2O | Si | enzyme activity, inhibitor | 100 µg/mL | inhibition | 48.3% |
| O=C(Nc1cccc(-c2ccn[nH]2)c1)c1cccc2cn[nH]c12 | pqsE (Pseudomonas aeruginosa, UniProt P20581) | thermal stability, DSF | 100 µM | ΔTm | 3.4 °C |
| Cc1ccc(C(=O)Nc2ccc(CN3CCN(C)CC3)c(C(F)(F)F)c2)cc1C#Cc1cnc2cccnn12 | Serine/threonine-protein kinase RIO2 (RIOK2, Homo sapiens, UniProt Q9BVS4) | enzyme activity, inhibitor | 23.5 nM | remaining activity | 88% |
| O=C(c1ccc(F)cc1)N(Cc1ccccc1)C1CCCCC1 | 5-hydroxytryptamine receptor 1A (HTR1A, Homo sapiens, UniProt P08908) | ligand displacement, radioligand | 10 µM | inhibition | 2% |
| O=c1c(O[C@@H]2O[C@H](CO)[C@@H](O)[C@H](O)[C@H]2O)c(-c2ccc(O)c(O)c2)oc2cc(O)cc(O)c12 | Si | enzyme activity, inhibitor | 100 µg/mL | inhibition | 54.6% |
| CCOCc1nc(O)c(-c2nnc(Cc3ccc(Cl)cn3)o2)c(O)c1-c1c(OC)cccc1OC | Apelin receptor (APLNR, Homo sapiens, UniProt P35414) | binding, radioligand | – | koff | 0.00075 s⁻¹ |
| C[S+]([O-])c1ccc(-c2nc(-c3ccncc3)c(-c3ccc(F)cc3)[nH]2)cc1 (stereo not drawn) | BRD1 bromodomain | thermal stability, DSF | 10 µM | ΔTm | -0.23 °C |
| Cc1ccc(NC(=O)c2ccc(C)c(C(F)(F)F)c2)cc1C#Cc1nn(C2CCC(O)CC2)c2ncnc(N)c12 (stereo not drawn) | Abl2 | cell-free assay | 10 µM | remaining signal | -1% |
| Nc1ncnc2occ(-c3ccc(NC(=O)Nc4cc(C(F)(F)F)ccc4F)cc3)c12 | Phosphatidylinositol 3-kinase catalytic subunit type 3 (PIK3C3, Homo sapiens, UniProt Q8NEB9) | cell-free assay | 20 µM | remaining signal | 73% |
| Cn1c2c(c3ccc(Cl)c(Cl)c31)C(C#N)C(C)(C)NC2=O (stereo not drawn) | Rhodopsin kinase GRK1 (GRK1, Homo sapiens, UniProt Q15835) | thermal stability, DSF | 10 µM | ΔTm | 2.7 °C |
| COc1cc(Cl)c(C(=O)N[C@@H](CN[C@H]2CC[C@@H](N)CC2)Cc2ccc(C#N)cc2)cc1-c1ccc(CN[C@H](C)c2ccc(C)cc2)o1 | EIF2AK1 | enzyme activity, inhibitor | 1 µM | remaining activity | 93% |
| CCCOc1ccc(OC)c(F)c1C(=O)c1ccc(C(=O)N[C@@H]2CNC[C@H]2NC(=O)c2ccc3[nH]ncc3c2)cc1 | Abl2 | enzyme activity, inhibitor | 10 µM | remaining activity | 87% |
| O=c1c(O[C@@H]2O[C@@H](CO)[C@H](O)[C@H]2O)c(-c2ccc(O)c(O)c2)oc2cc(O)cc(O)c12 | Si | enzyme activity, inhibitor | 100 µg/mL | inhibition | 52.4% |
| Cc1cnc(Nc2ccc(OCCN3CCCC3)cc2)nc1Nc1cccc(S(=O)(=O)NC(C)(C)C)c1 | BRD1 bromodomain | thermal stability, DSF | 10 µM | ΔTm | 0.51 °C |
| CC(C)(C)c1nc2c(s1)c1nc(N)ncc1c1ccc(NS(=O)(=O)c3c(F)cccc3F)c(F)c12 | EIF2AK1 | enzyme activity, inhibitor, radiometric | 1 µM | remaining activity | 69% |
